ChEMBL document CHEMBL1687916, “Non-nucleoside inhibitors of human adenosine kinase: synthesis, molecular modeling, and biological studies” (J Med Chem, 2011)
The source made the active and inactive calls. The calls are words filed in the database; no cut-off is given here.

Assays:
Adenosine kinase = Adenosine kinase (Homo sapiens, UniProt P55263); test: Inhibition of human adenosine kinase; details: read-out: IC50
NIH3T3 = test: Cytotoxicity against mouse 3T3 cells by phenyltetrazolium bromide assay; type: functional, cell-based
In short: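 Murine 3T3 fibroblasts; proliferation measured by MTT assay, with IC50 reported. Each value is the mean of three determinations; Student's t test, p < 0.05.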

[1] = target: T1, Adenosine deaminase (Bos taurus) (UniProt P56658); test: Inhibition of bovine ADA at 100 uM by spectrophotometric analysis
T1 sequence (whole entry): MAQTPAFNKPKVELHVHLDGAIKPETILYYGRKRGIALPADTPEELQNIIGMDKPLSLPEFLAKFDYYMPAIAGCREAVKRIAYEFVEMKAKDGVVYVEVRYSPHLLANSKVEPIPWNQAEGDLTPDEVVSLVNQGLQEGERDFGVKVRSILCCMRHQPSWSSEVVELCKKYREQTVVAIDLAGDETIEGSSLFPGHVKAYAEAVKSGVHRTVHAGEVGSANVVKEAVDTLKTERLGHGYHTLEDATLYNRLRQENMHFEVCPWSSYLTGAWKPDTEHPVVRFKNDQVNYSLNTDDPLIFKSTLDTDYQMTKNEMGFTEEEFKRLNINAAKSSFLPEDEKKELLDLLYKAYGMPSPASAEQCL
In short: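 Adenosine deaminase assayed at 30 C with 50 μM Ado, 50 mM potassium phosphate pH 7.2 and 0.3 nM enzyme. Deamination was followed as A262 change over 2 min. Compound tested at 100 μM, with DMSO at most 4% final and a substrate-free blank. Percent inhibition from two determinations in triplicate.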

HL-60 [2] = test: Induction of apoptosis in human HL60 cells assessed as DNA content at 100 uM after 24 hrs by flow cytometry relative to vehicle-treated; type: functional
In short: (§1)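 HL-60 cells treated with vehicle (0.1% DMSO) or 25-100 μM compound for 24, 48 or 72 h, harvested by centrifugation, PI-stained for 30 min at 37 C in the dark, and analysed by flow cytometry (10 000 gated events). Cells with under 2N DNA content were scored apoptotic. Three independent experiments.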

K562 [3] = test: Cytotoxicity against human K562 cells assessed as dead cells after 7 days by Burker cell counter; type: functional, cell-based
In short: (§2)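 K562 cells in RPMI 1640 with 10% fetal calf serum, seeded at 5000 cells/mL and held 15 h at 37 C in 5% CO2. Serial compound dilutions were added and cells incubated 7 days. Aliquots were mixed with 0.5% trypan blue; unstained and blue cells were counted on a Bürker chamber. Triplicate points, each count averaged from four determinations.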

K562 [4] = test: Growth inhibition of human K562 cells after 7 days by Burker cell counter; type: functional; details: K562, 168 h; in short: as §2
HL-60 [5] = test: Cytotoxicity against human HL60 cells after 72 hrs; type: functional, cell-based; details: HL-60, 72 h
In short: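 HL-60 cells (40 000/well) in RPMI-1640 with 10% FBS and penicillin/streptomycin, seeded for 24 h, then exposed to vehicle (0.1% DMSO) or a concentration range for 72 h. AlamarBlue (10% v/v) was added for 4.5 h at 37 C and fluorescence read at ex 544/em 590 nm. Viability is relative to vehicle control; IC50 from dose-response curves; three independent experiments.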

Homo sapiens = species on record: Homo sapiens; test: Cytostatic activity against human Cen3tel cells at 40 uM after 24 to 48 hrs compound added for every 24 hrs; type: functional, cell-based
In short: (§3)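 Cells (8 × 10^4) grown at 37 C in DMEM with 10% fetal calf serum, 5 mM L-glutamine and 50 μg/mL gentamycin, with or without 40 μM compound for 3 days. Medium and compound were replaced daily. Cultures were counted every day after trypsinization.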

[6] = Cellular permeability in human HeLaS3 cells assessed as level of [3H]AMP produced at 2.5 to 25 uM by scintillation counter; type: ADME, cell-based; details: hela s3, 25 µM
In short: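 HeLaS-3 cells grown in DMEM with fetal calf serum at 37 C, trypsinized, then resuspended at 10^6 cells/mL in serum-free DMEM with compound and 3 μCi [3H]Ado (25 Ci/mmol) at 37 C. Samples taken at 0, 10, 20, 30 and 40 min were spotted on DE-81 filters and washed. [3H]AMP was measured by scintillation counting. Mean of three determinations.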

HeLa S3 [7] = test: Inhibition of DNA syntheses in human HeLaS3 cells assessed as [3H]thymidine incorporation at 10 uM after 40 mins by scintillation counter; type: functional, cell-based
In short: (§4)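 HeLaS-3 cells grown in DMEM with fetal calf serum, trypsinized, and resuspended at 10^6 cells/mL in serum-free DMEM at 37 C with 0, 10 or 50 μM compound plus 5 μCi [3H]thymidine (25 Ci/mmol) or [3H]uridine (22 Ci/mmol). Samples at 0-40 min were spotted on GF/C filters, washed in 5% TCA and ethanol, and acid-precipitable radioactivity counted. Mean of three determinations.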

HL-60 [8] = test: Induction of apoptosis in human HL60 cells assessed as DNA content at 50 uM after 24 hrs by flow cytometry relative to vehicle-treated control; type: functional; in short: as §1
HeLa S3 [9] = test: Cytostatic activity against human HeLaS3 cells at 40 uM after 24 to 48 hrs compound added for every 24 hrs; type: functional, cell-based; in short: as §3
HeLa S3 (Homo sapiens) [10] = test: Growth inhibition of human HeLaS-3 cells pretreated for 2 days measured after 2 days of compound wash out by Burker cell counter
HL-60 [11] = test: Induction of apoptosis in human HL60 cells assessed as DNA content at 100 uM after 48 hrs by flow cytometry relative to vehicle-treated; type: functional; in short: as §1
HeLa S3 (Homo sapiens) [12] = test: Growth inhibition of human HeLaS-3 cells pretreated for 2 days measured after 24 hrs of compound wash out by Burker cell counter
[13] = Metabolic stability of the compound in human HeLaS3 cell crude extract assessed as compound degradation measured upto 20 hrs pretreated at 40 uM for 3 days; type: ADME, cell-based; details: hela s3, 20 h
In short: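 HeLaS-3 cells cultured 3 days with 40 μM compound added fresh every 24 h; crude extract prepared by hypotonic Hepes buffer lysis, dounce homogenization and 10000g spin. Compound (1 mM) was incubated in extract at 37 C for 0, 1, 5 and 20 h, then lyophilized and extracted twice with cold MeOH. Remaining compound was quantified by reverse-phase HPLC.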

HeLa S3 [14] = test: Inhibition of DNA syntheses in human HeLaS3 cells assessed as [3H]thymidine incorporation at 50 uM after 40 mins by scintillation counter; type: functional, cell-based; in short: as §4
HeLa S3 [15] = test: Inhibition of RNA syntheses in human HeLaS3 cells assessed as inhibition of [3H]uridine incorporation after 40 mins by scintillation counter; type: functional, cell-based; in short: as §4

Sequence of Adenosine kinase (P55263 whole entry): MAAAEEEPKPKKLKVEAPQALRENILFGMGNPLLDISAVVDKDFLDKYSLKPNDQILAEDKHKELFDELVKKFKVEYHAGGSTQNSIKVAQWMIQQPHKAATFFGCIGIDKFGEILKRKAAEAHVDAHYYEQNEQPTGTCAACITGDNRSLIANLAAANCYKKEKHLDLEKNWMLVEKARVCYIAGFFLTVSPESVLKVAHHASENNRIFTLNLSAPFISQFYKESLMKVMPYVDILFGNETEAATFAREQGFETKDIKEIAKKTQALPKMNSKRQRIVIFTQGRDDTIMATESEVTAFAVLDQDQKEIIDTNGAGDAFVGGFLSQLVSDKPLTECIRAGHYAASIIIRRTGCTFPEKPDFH

CCC1(c2ccc(CSc3ccccc3Cl)cc2)Oc2ccccc2-n2cccc2C1=O (racemic)
IC50 (Adenosine kinase): 1 µM
IC50 (NIH3T3): 97.8 µM
inhibition [1]: 6.5%

C#Cc1ccc(SCc2ccc(C3(CC)Oc4ccccc4-n4cccc4C3=O)cc2)cc1 (racemic)
IC50 (Adenosine kinase): 15 µM
inhibition [1]: 16%

CCC1(c2ccc(CSc3cccc(C(F)(F)F)c3)cc2)Oc2ccccc2-n2cccc2C1=O (racemic)
IC50 (Adenosine kinase): 2.5 µM
IC50 (NIH3T3): 44.6 µM
inhibition [1]: 2.7%

CCC1(c2ccc(CSc3ccc(F)cc3)cc2)Oc2ccccc2-n2cccc2C1=O (racemic)
IC50 (Adenosine kinase): 1 µM
inhibition [1]: 13%

CCC1(c2ccc(CSc3ccc(I)cc3)cc2)Oc2ccccc2-n2cccc2C1=O (racemic)
IC50 (Adenosine kinase): 2.5 µM
IC50 (NIH3T3): 43.5 µM

CCC1(c2ccccc2)Oc2ccccc2-n2cccc2C1=O (racemic)
IC50 (Adenosine kinase): 85 µM

CCC1(c2ccc(COc3cccc(CCO)c3)cc2)Oc2ccccc2-n2cccc2C1=O (racemic)
IC50 (Adenosine kinase): 8 µM

CCC1(c2ccc(CSc3ccc(I)cc3)cc2)Sc2ccccc2-n2cccc2C1=O (racemic)
IC50 (Adenosine kinase): 2.2 µM

CCC1(c2ccc(CSc3ccc(Br)cc3)cc2)Oc2ccccc2-n2cccc2C1=O (racemic)
IC50 (Adenosine kinase): 2 µM
IC50 (NIH3T3): 47.6 µM

CCC1(c2ccc(CSc3ccc(F)cc3F)cc2)Oc2ccccc2-n2cccc2C1=O (racemic)
IC50 (Adenosine kinase): 10 µM

CCC1(c2ccc(CSc3cc(OC)ccc3OC)cc2)Oc2ccccc2-n2cccc2C1=O (racemic)
IC50 (Adenosine kinase): 35 µM

CCC1(c2ccc(CSc3ccccc3)cc2)Oc2ccccc2-n2cccc2C1=O (racemic)
Activity (HL-60 [2]): 70%
Activity (K562 [3]): Not toxic
IC50 (Adenosine kinase): 1.2 µM
GI50 (K562 [4]): 1000 nM
IC50 (HL-60 [5]): 34.2 µM
Activity (Homo sapiens): inactive
Drug uptake [6]: Active
Activity (HeLa S3 [7]): inactive
Activity (HL-60 [8]): 44%
IC50 (NIH3T3): 118 µM
Activity (HeLa S3 [9]): inactive
growth inhibition (GI) (HeLa S3 (Homo sapiens) [10]): inactive
Activity (HL-60 [11]): 90%
growth inhibition (GI) (HeLa S3 (Homo sapiens) [12]): Active
inhibition [1]: 15%
Stability [13]: Stable
Activity (HeLa S3 [14]): inactive
IC50 (HeLa S3 [15]): 50 µM

CCC1(c2ccc(CSc3ccc(C#C[Si](C)(C)C)cc3)cc2)Oc2ccccc2-n2cccc2C1=O (racemic)
IC50 (Adenosine kinase): 10 µM

CCC1(c2ccc(CSc3cccc(Cl)c3)cc2)Oc2ccccc2-n2cccc2C1=O (racemic)
IC50 (Adenosine kinase): 3.5 µM

CCC1(c2ccc(CSc3c(Cl)cccc3Cl)cc2)Oc2ccccc2-n2cccc2C1=O (single isomer, unassigned; (-))
IC50 (Adenosine kinase): 40 µM

O=C1c2cccn2-c2ccccc2SC1c1ccccc1 (racemic)
IC50 (Adenosine kinase): 130 µM

CCC1(c2ccc(COc3ccc(I)cc3Cl)cc2)Oc2ccccc2-n2cccc2C1=O (racemic)
IC50 (Adenosine kinase): 1.2 µM

CCC1(c2ccc(CSc3ccccc3F)cc2)Oc2ccccc2-n2cccc2C1=O (racemic)
IC50 (Adenosine kinase): 4.5 µM
